Assay results: ChEMBL document CHEMBL4020802, “Fused bi-heteroaryl substituted hydantoin compounds as TACE inhibitors” (Bioorg Med Chem Lett, 2017)

Legend:
Blood = test: Antiinflammatory activity in human whole blood assessed as inhibition of LPS-induced TNF-alpha release preincubated for 1 hr followed by LPS addition after 3.5 hrs by ELISA method; type: functional
[1] = molecular target: Disintegrin and metalloproteinase domain-containing protein 17 (Homo sapiens, UniProt P78536); test: Inhibition of catalytic domain TACE (unknown origin) by FRET assay
Sequence of Disintegrin and metalloproteinase domain-containing protein 17 (P78536 whole entry, the tested form may be a part): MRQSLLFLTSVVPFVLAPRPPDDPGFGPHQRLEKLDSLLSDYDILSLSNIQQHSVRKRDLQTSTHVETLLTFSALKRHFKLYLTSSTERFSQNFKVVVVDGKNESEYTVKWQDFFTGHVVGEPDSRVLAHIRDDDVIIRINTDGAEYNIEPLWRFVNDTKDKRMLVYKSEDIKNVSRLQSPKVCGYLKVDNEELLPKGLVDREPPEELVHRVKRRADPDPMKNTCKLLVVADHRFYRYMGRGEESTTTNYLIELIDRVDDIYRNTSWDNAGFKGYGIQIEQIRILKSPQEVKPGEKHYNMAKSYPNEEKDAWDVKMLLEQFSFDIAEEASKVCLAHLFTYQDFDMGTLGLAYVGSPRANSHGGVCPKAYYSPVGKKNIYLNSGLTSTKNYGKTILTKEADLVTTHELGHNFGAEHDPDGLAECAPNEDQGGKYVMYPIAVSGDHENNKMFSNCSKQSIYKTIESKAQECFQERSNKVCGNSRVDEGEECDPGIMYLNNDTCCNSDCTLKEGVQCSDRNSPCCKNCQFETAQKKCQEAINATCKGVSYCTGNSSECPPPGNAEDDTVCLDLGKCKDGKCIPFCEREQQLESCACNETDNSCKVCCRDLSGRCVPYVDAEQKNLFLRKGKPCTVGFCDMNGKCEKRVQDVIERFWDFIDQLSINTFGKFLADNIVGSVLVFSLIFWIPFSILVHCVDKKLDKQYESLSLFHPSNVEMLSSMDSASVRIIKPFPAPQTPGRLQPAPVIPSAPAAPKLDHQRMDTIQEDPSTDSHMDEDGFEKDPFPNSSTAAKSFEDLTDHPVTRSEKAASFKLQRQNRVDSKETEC

[2] = AUC in rat; type: ADME; parameters: concentration or dose not given beside the values; settings: in vivo
Interstitial collagenase = molecular target: T1, Interstitial collagenase (Homo sapiens, UniProt P03956); test: Inhibition of MMP1 (unknown origin)
T1 sequence (P03956 whole entry): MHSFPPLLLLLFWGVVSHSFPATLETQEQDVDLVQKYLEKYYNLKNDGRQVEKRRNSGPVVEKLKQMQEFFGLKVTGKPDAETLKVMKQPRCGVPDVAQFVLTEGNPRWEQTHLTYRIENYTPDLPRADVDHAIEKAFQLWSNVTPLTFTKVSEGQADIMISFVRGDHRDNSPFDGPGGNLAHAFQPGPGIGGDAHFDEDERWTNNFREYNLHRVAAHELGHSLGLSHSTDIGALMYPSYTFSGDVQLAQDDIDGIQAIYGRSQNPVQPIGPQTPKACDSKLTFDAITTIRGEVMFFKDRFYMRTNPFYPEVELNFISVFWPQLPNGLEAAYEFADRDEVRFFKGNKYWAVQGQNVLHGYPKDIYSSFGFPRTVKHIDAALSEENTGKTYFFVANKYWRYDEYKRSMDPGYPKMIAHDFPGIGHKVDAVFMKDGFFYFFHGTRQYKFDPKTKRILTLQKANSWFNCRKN

[3] = AUC in dog at 3 mg/kg, po; type: ADME, organism-based, Canis lupus familiaris; settings: in vivo
How it was run: (§1)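 Oral dosing of rats, dogs and monkeys, with compounds given as Na+ or HCl salts in a 0.4% HPMC formulation. Doses were 10 mg/kg in rat, 2 or 3 mg/kg in dog, and 3 or 10 mg/kg in monkey. Plasma exposure was reported as AUC in µM·h, and oral bioavailability as F%.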

Collagenase 3 = Collagenase 3 (Homo sapiens, UniProt P45452); test: Inhibition of MMP13 (unknown origin)
Matrilysin = molecular target: T2, Matrilysin (Homo sapiens, UniProt P09237); test: Inhibition of MMP7 (unknown origin)
T2 sequence (P09237 whole entry): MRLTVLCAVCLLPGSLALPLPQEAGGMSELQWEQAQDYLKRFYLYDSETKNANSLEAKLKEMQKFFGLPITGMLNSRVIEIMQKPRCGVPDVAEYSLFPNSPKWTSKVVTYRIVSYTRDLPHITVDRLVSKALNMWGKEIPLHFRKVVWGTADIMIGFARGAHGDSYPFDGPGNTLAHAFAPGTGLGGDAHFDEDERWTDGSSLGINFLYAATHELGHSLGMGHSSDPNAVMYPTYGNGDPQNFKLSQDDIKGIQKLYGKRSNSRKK

[4] = molecular target: Matrix metalloproteinase-14 (Homo sapiens, UniProt P50281); test: Inhibition of MMP14 (unknown origin)
[5] = Oral bioavailability in dog at 3 mg/kg; type: ADME, organism-based, Canis lupus familiaris; settings: in vivo; how it was run: as §1
[6] = Permeability from apical side to basolateral side in human Caco2 cells; type: ADME, cell-based; settings: Caco-2, read-out: permeability
[7] = AUC in monkey at 3 mg/kg, po; type: ADME, organism-based, Macaca mulatta; settings: rhesus monkey, in vivo; how it was run: as §1
[8] = Oral bioavailability in monkey at 3 mg/kg; type: ADME, organism-based, Macaca mulatta; settings: rhesus monkey, in vivo; how it was run: as §1
[9] = molecular target: 72 kDa type IV collagenase (Homo sapiens, UniProt P08253); test: Inhibition of MMP2 (unknown origin)
Sequence of 72 kDa type IV collagenase (P08253 whole entry): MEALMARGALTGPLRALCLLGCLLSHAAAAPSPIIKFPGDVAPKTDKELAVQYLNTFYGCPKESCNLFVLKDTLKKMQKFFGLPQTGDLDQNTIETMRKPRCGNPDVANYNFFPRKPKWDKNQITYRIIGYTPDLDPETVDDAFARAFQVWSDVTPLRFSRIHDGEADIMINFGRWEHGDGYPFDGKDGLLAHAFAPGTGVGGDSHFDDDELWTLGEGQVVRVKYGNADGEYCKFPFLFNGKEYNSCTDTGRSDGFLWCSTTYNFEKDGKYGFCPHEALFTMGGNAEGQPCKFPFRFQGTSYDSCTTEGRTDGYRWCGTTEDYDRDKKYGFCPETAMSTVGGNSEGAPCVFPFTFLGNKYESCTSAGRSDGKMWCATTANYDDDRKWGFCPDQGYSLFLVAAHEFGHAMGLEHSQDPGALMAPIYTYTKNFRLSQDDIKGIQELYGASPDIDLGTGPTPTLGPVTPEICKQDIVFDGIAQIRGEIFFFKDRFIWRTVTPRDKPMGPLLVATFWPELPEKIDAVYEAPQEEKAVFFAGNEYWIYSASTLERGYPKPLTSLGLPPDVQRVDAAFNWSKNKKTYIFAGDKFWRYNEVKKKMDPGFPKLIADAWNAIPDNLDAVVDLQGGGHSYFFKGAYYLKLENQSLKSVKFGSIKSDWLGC

[10] = Clearance in rat at 3 mg/kg, iv; type: ADME, organism-based; settings: in vivo
[11] = Clearance in monkey at 1 mg/kg, iv; type: ADME, organism-based, Macaca mulatta; settings: rhesus monkey, in vivo
[12] = molecular target: T3, Disintegrin and metalloproteinase domain-containing protein 10 (Homo sapiens, UniProt O14672); test: Inhibition of ADAM10 (unknown origin)
T3 sequence (O14672 whole entry): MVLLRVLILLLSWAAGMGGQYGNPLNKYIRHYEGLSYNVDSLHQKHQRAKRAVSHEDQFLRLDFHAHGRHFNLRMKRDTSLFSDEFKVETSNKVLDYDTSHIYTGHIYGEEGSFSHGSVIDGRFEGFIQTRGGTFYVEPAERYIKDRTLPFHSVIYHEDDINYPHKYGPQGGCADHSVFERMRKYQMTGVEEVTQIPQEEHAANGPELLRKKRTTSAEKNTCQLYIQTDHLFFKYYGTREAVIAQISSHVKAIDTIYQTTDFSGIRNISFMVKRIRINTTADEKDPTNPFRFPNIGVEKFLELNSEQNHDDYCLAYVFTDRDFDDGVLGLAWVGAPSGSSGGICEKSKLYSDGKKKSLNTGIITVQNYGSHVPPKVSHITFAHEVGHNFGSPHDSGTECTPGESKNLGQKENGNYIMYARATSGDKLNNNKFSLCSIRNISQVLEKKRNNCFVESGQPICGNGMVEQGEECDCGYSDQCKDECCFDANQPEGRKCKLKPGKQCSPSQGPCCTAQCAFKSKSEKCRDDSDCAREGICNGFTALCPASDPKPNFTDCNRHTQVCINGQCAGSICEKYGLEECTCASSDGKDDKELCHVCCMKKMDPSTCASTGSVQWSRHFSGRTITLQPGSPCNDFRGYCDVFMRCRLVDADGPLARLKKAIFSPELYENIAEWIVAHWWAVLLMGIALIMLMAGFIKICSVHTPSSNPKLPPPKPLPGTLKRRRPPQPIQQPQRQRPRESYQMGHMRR

[13] = molecular target: Matrix metalloproteinase-9 (Homo sapiens, UniProt P14780); test: Inhibition of MMP9 (unknown origin)
Sequence of Matrix metalloproteinase-9 (P14780 whole entry): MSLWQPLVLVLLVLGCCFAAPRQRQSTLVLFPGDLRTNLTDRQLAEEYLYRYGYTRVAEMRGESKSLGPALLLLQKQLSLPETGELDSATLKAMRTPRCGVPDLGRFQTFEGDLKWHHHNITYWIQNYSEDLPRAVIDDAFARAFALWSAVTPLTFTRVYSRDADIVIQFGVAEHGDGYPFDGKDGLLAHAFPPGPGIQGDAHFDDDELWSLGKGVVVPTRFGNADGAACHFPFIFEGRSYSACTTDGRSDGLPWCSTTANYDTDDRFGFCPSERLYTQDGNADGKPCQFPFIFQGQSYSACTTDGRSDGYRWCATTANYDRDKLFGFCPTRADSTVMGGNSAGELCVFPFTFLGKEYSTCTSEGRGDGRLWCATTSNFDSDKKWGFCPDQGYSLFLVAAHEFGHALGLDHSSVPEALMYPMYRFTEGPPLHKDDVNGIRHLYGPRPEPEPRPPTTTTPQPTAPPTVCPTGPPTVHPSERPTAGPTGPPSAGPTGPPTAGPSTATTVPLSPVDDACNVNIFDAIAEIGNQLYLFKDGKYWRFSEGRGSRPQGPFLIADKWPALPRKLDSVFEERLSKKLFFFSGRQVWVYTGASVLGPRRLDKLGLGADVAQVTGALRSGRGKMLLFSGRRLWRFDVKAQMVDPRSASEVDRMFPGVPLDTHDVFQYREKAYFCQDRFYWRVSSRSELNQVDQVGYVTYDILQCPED

[14] = AUC in rat at 10 mg/kg, po; type: ADME, organism-based; settings: in vivo; how it was run: as §1
[15] = Oral bioavailability in rat at 10 mg/kg; type: ADME, organism-based; settings: in vivo; how it was run: as §1
Stromelysin-1 = Stromelysin-1 (Homo sapiens, UniProt P08254); test: Inhibition of MMP3 (unknown origin)
Sequence of Stromelysin-1 (P08254 whole entry): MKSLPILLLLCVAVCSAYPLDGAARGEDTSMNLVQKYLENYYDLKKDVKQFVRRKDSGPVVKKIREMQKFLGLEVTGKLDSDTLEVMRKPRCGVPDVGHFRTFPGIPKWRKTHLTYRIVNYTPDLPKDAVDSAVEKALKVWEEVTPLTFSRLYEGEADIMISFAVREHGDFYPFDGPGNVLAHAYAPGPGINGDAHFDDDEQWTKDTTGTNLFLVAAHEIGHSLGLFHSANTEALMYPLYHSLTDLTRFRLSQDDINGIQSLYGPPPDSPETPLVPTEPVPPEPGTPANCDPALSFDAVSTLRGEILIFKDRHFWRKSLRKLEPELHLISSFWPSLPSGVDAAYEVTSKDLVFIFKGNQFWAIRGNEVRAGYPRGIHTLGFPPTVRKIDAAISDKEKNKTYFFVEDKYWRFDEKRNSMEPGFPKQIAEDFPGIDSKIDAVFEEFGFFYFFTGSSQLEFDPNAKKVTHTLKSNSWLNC

[16] = Clearance in dog at 0.5 mg/kg, iv; type: ADME, organism-based, Canis lupus familiaris; settings: in vivo
[17] = AUC in dog at 2 mg/kg, po; type: ADME, organism-based, Canis lupus familiaris; settings: in vivo; how it was run: as §1
[18] = AUC in monkey at 10 mg/kg, po; type: ADME, organism-based, Macaca mulatta; settings: rhesus monkey, in vivo; how it was run: as §1
[19] = Oral bioavailability in monkey at 10 mg/kg; type: ADME, organism-based, Macaca mulatta; settings: rhesus monkey, in vivo; how it was run: as §1

Compound	IC50 (Blood) [nM]	Ki [1] [nM]	AUC [2] [µM·h]	further results
COc1ccc2c(c1)C(=O)N(C[C@@]1(c3cc4cnccc4o3)NC(=O)NC1=O)C2	270	0.7	13	IC50 (Interstitial collagenase): 4710 nM; AUC [3]: 52 µM·h; IC50 (Collagenase 3): 684 nM; IC50 (Matrilysin): > 40000 nM; IC50 [4]: 239 nM; bioavailability [5]: 98%; Papp A→B [6]: 1.5 ×10⁻⁶ cm/s; AUC [7]: 10 µM·h; bioavailability [8]: 19%; IC50 [9]: 533 nM; clearance [10]: 23 mL/min/kg; clearance [11]: 7 mL/min/kg; Ki [12]: 144 nM; IC50 [13]: 1760 nM; AUC [14]: 11 µM·h; bioavailability [15]: 58%; IC50 (Stromelysin-1): 5500 nM; clearance [16]: 3 mL/min/kg
COc1ccc2c(c1F)C(=O)N(C[C@@]1(c3cc4nc(N5CCC(N(C)C)CC5)ccc4o3)NC(=O)NC1=O)C2	76		0.04	
COc1ccc2c(c1)C(=O)N(C[C@@]1(c3cc4cccnc4o3)NC(=O)NC1=O)C2	590	0.7	34	
CNC(=O)c1cnc2cc([C@]3(CN4Cc5ccc(OC)cc5C4=O)NC(=O)NC3=O)oc2c1		0.9		
COc1ccc2c(c1F)C(=O)N(C[C@@]1(c3cc4nc(C)c(-c5ccc(N)nc5)cc4o3)NC(=O)NC1=O)C2	308			
COc1ccc2c(c1)C(=O)N(C[C@@]1(c3cc4cncnc4o3)NC(=O)NC1=O)C2	770	1.6	2.2	
COc1ccc2c(c1)C(=O)N(C[C@@]1(c3cc4c(C#N)nccc4o3)NC(=O)NC1=O)C2	1240	0.7	0.5	
COc1ccc2c(c1)C(=O)N(C[C@@]1(c3cn4ccccc4n3)NC(=O)NC1=O)C2	1480	1.4		
COc1ccc2c(c1)C(=O)N(C[C@@]1(c3cn4ccsc4n3)NC(=O)NC1=O)C2	540	1.3	2.2	
COc1ccc2c(c1)C(=O)N(C[C@@]1(c3cn4cccnc4n3)NC(=O)NC1=O)C2	710	1.9	3.2	
COc1ccc2c(c1)C(=O)N(C[C@@]1(c3cc4nc(N(c5cn[nH]c5)C5CCN(C)CC5)ccc4o3)NC(=O)NC1=O)C2		1	0.06	Papp A→B [6]: 0.1 ×10⁻⁶ cm/s
COc1ccc2c(c1)C(=O)N(C[C@@]1(c3cc4cncc(F)c4o3)NC(=O)NC1=O)C2	1090	2	2.7	
COc1ccc2c(c1)C(=O)N(C[C@@]1(C#Cc3cccnc3)NC(=O)NC1=O)C2				Papp A→B [6]: 1.6 ×10⁻⁶ cm/s
COc1ccc2c(c1)C(=O)N(C[C@@]1(c3cc4cnc(N5CCNC5=O)cc4o3)NC(=O)NC1=O)C2	210	1.8	1.2	
COc1ccc2c(c1)C(=O)N(C[C@@]1(c3cc4ncccc4[nH]3)NC(=O)NC1=O)C2	2970	3.6		
COc1ccc2c(c1)C(=O)N(C[C@@]1(c3cc4c(N5CCNCC5)nccc4o3)NC(=O)NC1=O)C2	230	2.5		

Continued, in another order:

IC50 (Blood) [nM]	Ki [1] [nM]	AUC [2] [µM·h]	Compound	further results
150	0.2		COc1ccc2c(c1)C(=O)N(C[C@@]1(c3cc4c(-c5cn[nH]c5)nccc4o3)NC(=O)NC1=O)C2	
	0.6	0.1	COc1ccc2c(c1F)C(=O)N(C[C@@]1(c3cc4nc(N5CCNC(=O)C5)ccc4o3)NC(=O)NC1=O)C2	
93	0.4		COc1ccc2c(c1)C(=O)N(C[C@@]1(c3cc4nc(N(c5cn[nH]c5)C5CCNCC5)ccc4o3)NC(=O)NC1=O)C2	Papp A→B [6]: 0.22 ×10⁻⁶ cm/s
210	0.4	26.3	COc1ccc2c(c1F)C(=O)N(C[C@@]1(c3cc4cnc(C)cc4o3)NC(=O)NC1=O)C2	AUC [17]: 13.5 µM·h; AUC [7]: 1.5 µM·h; AUC [14]: 13.4 µM·h; bioavailability [15]: 11%
1070	0.4		COc1ccc2c(c1)C(=O)N(C[C@@]1(c3cc4c(C(F)(F)F)nccc4o3)NC(=O)NC1=O)C2	
2310	0.3	0.2	COc1ccc2c(c1)C(=O)N(C[C@@]1(c3cc4ccccc4o3)NC(=O)NC1=O)C2	
1620	0.5	19.3	COc1ccc2c(c1)C(=O)N(C[C@@]1(c3cc4cnc(C(F)(F)F)cc4o3)NC(=O)NC1=O)C2	
250	0.2		COc1ccc2c(c1)C(=O)N(C[C@@]1(c3cc4c(O)nccc4o3)NC(=O)NC1=O)C2	
310	0.4	0.1	COc1ccc2c(c1)C(=O)N(C[C@@]1(c3cc4cncc(N)c4o3)NC(=O)NC1=O)C2	
290	0.5	27	COc1ccc2c(c1)C(=O)N(C[C@@]1(c3cc4ncccc4o3)NC(=O)NC1=O)C2	AUC [3]: 41 µM·h; bioavailability [5]: 82%; Papp A→B [6]: 1.2 ×10⁻⁶ cm/s; AUC [18]: 22 µM·h; bioavailability [19]: 46%; clearance [10]: 15 mL/min/kg; clearance [11]: 11 mL/min/kg; AUC [14]: 10 µM·h; bioavailability [15]: 35%; clearance [16]: 3 mL/min/kg
187	0.5	0.4	COc1ccc2c(c1)C(=O)N(C[C@@]1(c3cc4nc(N)ccc4o3)NC(=O)NC1=O)C2	
680	0.5	4.2	COc1ccc2c(c1)C(=O)N(C[C@@]1(c3cc4c(C)nc(C)cc4o3)NC(=O)NC1=O)C2	
350	0.4	19.1	COc1ccc2c(c1)C(=O)N(C[C@@]1(c3cc4cnc(C)cc4o3)NC(=O)NC1=O)C2	Papp A→B [6]: 2.05 ×10⁻⁶ cm/s
760	0.5	8.7	COc1ccc2c(c1)C(=O)N(C[C@@]1(c3cc4cncc(C)c4o3)NC(=O)NC1=O)C2	
	0.4	3.2	COc1ccc2c(c1F)C(=O)N(C[C@@]1(c3cc4nc(N5CC(=O)NC5=O)c(F)cc4o3)NC(=O)NC1=O)C2	
1370	0.4	21	COc1ccc2c(c1)C(=O)N(C[C@@]1(c3cc4nc(-n5cccn5)ccc4o3)NC(=O)NC1=O)C2	
99	0.5	0.1	COc1ccc2c(c1)C(=O)N(C[C@@]1(c3cc4nc(-c5cn[nH]c5)ccc4o3)NC(=O)NC1=O)C2	
